Type in all cases: functional
Assay [1] concerns Rattus norvegicus. The experiment in a line: In vivo antihistaminic activity after 2 hours of oral administration using 48/80 lethality test in rat. An outline of the steps:
(§1)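 Male inbred Wistar rats, 230–270 g, starved overnight, housed at 21 ± 1 °C and 65 ± 5% RH. Protection was survival at 4 h. ED50 by Finney from five rats per dose, at least three doses in a geometric series 0.0025–40 mg/kg.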

Assay [2] relates to Rattus norvegicus. The experiment in a line: In vivo antihistaminic activity after 1 hour of subcutaneous administration using 48/80 lethality test in rat. The conditions noted are these: sc. An outline of the steps:
as §1

Assay [3] relates to Cavia porcellus. The assay is described as follows: In vivo antihistaminic activity after 48 hr of oral administration using histamine lethality test in guinea pig. An outline of the steps:
(§2)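 Male albino guinea pigs, 280–360 g. Compound given orally in twofold dose increments 3, 24, 48 or 96 h before an iv challenge with histamine dihydrochloride at 1.25 mg/kg. Protection was survival at 1 h. PD50 with confidence limits by Finney, using 4–6 animals per dose and time point, at least three doses from a geometric series 0.0025–5.0 mg/kg.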

In assay [4] the test system is Cavia porcellus. The assay is described as follows: In vivo antihistaminic activity after 24 hr of oral administration using histamine lethality test in guinea pig. Put shortly: as §2
Assay [5] deals with Cavia porcellus. The assay is described as follows: In vivo antihistaminic activity after 3 hr of oral administration using histamine lethality test in guinea pig. Put shortly:
as §2

Assay [6] relates to Cavia porcellus. The assay is described as follows: In vivo antihistaminic activity after 96 hr of oral administration using histamine lethality test in guinea pig. An outline of the steps: as §2
For assay [7], the system named is Cavia porcellus. The experiment in a line: In vivo antihistaminic activity after 48 hr of oral administration using histamine lethality test in guinea pig. Put shortly:
as §2

The test system of assay [8] is Cavia porcellus. The experiment in a line: In vivo antihistaminic activity after 24 hr of oral administration using histamine lethality test in guinea pig. An outline of the steps:
as §2

Assay [9] concerns Cavia porcellus. The assay is described as follows: In vivo antihistaminic activity after 3 hr of oral administration using histamine lethality test in guinea pig. Put shortly: as §2

Bounds are passed on as bounds.

As usually defined, the ED50 is the dose that gives a 50% effect, or the effect in half of the subjects. Read a high ED50 as a need for a large dose. On to `Fc1ccc(Cn2c(NC3CCN(C/C=C/c4ccccc4)CC3)nc3cccnc32)cc1`, for which the ED50 is greater than 2.5 mg/kg with Rattus norvegicus [1] and 1.25 mg/kg in the assay on Rattus norvegicus [2].

With `c1ccc(Cn2c(NC3CCN(CCC(c4ccccc4)c4ccccc4)CC3)nc3cccnc32)cc1`, the ED50 in the assay on Rattus norvegicus [2] was greater than 2.5 mg/kg.

As to `c1ccc(CCN2CCC(Nc3nc4cccnc4n3Cc3ccccc3)CC2)cc1`, the ED50 in the assay with Rattus norvegicus [1] is greater than 2.5 mg/kg; in the assay on Rattus norvegicus [2], 0.08 mg/kg.

`Oc1nc2ccccc2n1CCCN1CCC(Nc2nc3cccnc3n2Cc2ccc(F)cc2)CC1`: the ED50 in the assay with Rattus norvegicus [1] came out at 2.5 mg/kg; in the assay with Rattus norvegicus [2] it was 0.63 mg/kg.

`Cc1cccc(C)c1NC(=O)CN1CCC(Nc2nc3cccnc3n2Cc2ccccc2)CC1` came in with an ED50 with Rattus norvegicus [2] greater than 2.5 mg/kg.

`c1ccc(Cn2c(NC3CCN(C4CCCCC4)CC3)nc3cccnc32)cc1`: the ED50 in the assay on Rattus norvegicus [1] was greater than 2.5 mg/kg; in the assay on Rattus norvegicus [2], 0.63 mg/kg.

As for `O=C(NCCN1CCC(Nc2nc3cccnc3n2Cc2ccccc2)CC1)c1ccc(F)cc1`, the figures for the ED50 in the assay on Rattus norvegicus [1] and with Rattus norvegicus [2] were 1.25 mg/kg and 0.08 mg/kg, respectively.

In the case of `O=C(CCCN1CCC(Nc2nc3cccnc3n2Cc2ccccc2)CC1)c1ccc(F)cc1`, the figures for the ED50 in the assay with Rattus norvegicus [1] and in the assay with Rattus norvegicus [2] were 1.25 mg/kg and 0.31 mg/kg, respectively.

Regarding `Fc1ccc(Cn2c(NC3CCN(CCCC(c4ccc(F)cc4)c4ccc(F)cc4)CC3)nc3cccnc32)cc1`, in the assay with Rattus norvegicus [2], the 50% effective dose (ED50) was greater than 2.5 mg/kg.

For `CC(C)N1CCC(Nc2nc3cccnc3n2Cc2ccccc2)CC1`, the ED50 in the assay on Rattus norvegicus [1] was greater than 2.5 mg/kg; in the assay on Rattus norvegicus [2] it was 0.63 mg/kg.

Turning to `CN1CCC(Nc2nc3cccnc3n2Cc2ccccc2)CC1`, the 50% effective dose (ED50) in the assay with Rattus norvegicus [1] was greater than 2.5 mg/kg; in the assay with Rattus norvegicus [2] it was 0.08 mg/kg.

For `CCCCN1CCC(Nc2nc3cccnc3n2Cc2ccccc2)CC1`, the median effective dose (ED50) in the assay with Rattus norvegicus [1] was greater than 2.5 mg/kg; in the assay on Rattus norvegicus [2] it was 0.16 mg/kg.

As for `Fc1ccc(Cn2c(NC3CCN(CCc4ccccc4)CC3)nc3cccnc32)cc1`, the figures for the ED50 in the assay on Rattus norvegicus [1] and in the assay on Rattus norvegicus [2] were greater than 2.5 mg/kg and 0.31 mg/kg, respectively.

For the compound `CN(C)C(=O)C(CCN1CCC(Nc2nc3cccnc3n2Cc2ccccc2)CC1)(c1ccccc1)c1ccccc1`, the ED50 in the assay on Rattus norvegicus [2] was greater than 2.5 mg/kg.

As to `C=CCN1CCC(Nc2nc3cccnc3n2Cc2ccccc2)CC1`, the ED50 in the assay on Rattus norvegicus [1] was greater than 2.5 mg/kg; in the assay with Rattus norvegicus [2], 0.31 mg/kg.

`Fc1ccc(Cn2c(NC3CCN(CCc4cccs4)CC3)nc3cccnc32)cc1`: the results for the ED50 in the assay on Rattus norvegicus [1] and in the assay with Rattus norvegicus [2] were greater than 2.5 mg/kg and 0.16 mg/kg, respectively.

In the case of `CN1CCC(Nc2nc3cccnc3n2Cc2ccc(F)cc2)CC1`, the results for the ED50 in the assay with Rattus norvegicus [1] and in the assay with Rattus norvegicus [2] were greater than 2.5 mg/kg and 0.08 mg/kg, respectively.

`Fc1ccc(OCCCN2CCC(Nc3nc4cccnc4n3Cc3ccccc3)CC2)cc1`: the ED50 with Rattus norvegicus [1] and with Rattus norvegicus [2] was 1.25 mg/kg each time.

As to `CCn1nnn(CCN2CCC(Nc3nc4cccnc4n3Cc3ccc(F)cc3)CC2)c1=O`, the ED50 in the assay with Rattus norvegicus [1] was greater than 2.5 mg/kg; with Rattus norvegicus [2] it was 0.31 mg/kg.

With `Fc1ccc(Cn2c(NC3CCN(CCCOc4ccccc4)CC3)nc3cccnc32)cc1`, the ED50 in the assay on Rattus norvegicus [1] and in the assay with Rattus norvegicus [2] was 0.31 mg/kg throughout.

As to `c1ccc(Cn2c(NC3CCN(CCN4CCOCC4)CC3)nc3cccnc32)cc1`, the 50% effective dose (ED50) with Rattus norvegicus [1] came out at 2.5 mg/kg; in the assay with Rattus norvegicus [2], 0.63 mg/kg.

For `COc1ccc(CCN2CCC(Nc3nc4cccnc4n3Cc3ccccc3)CC2)cc1`, the ED50 with Rattus norvegicus [1] worked out at 0.31 mg/kg; in the assay with Rattus norvegicus [2], 0.16 mg/kg.

Turning to `O=C(CCCN1CCC(Nc2nc3cccnc3n2Cc2ccc(F)cc2)CC1)c1ccc(F)cc1`, the results for the ED50 in the assay on Rattus norvegicus [1] and with Rattus norvegicus [2] were 1.25 mg/kg and 0.04 mg/kg, respectively.

`COc1ccc(CCN2CCC(Nc3nc4cccnc4n3Cc3ccc(F)cc3)CC2)cc1`: the ED50 in the assay with Cavia porcellus [3] was found to be 0.25 mg/kg; in the assay on Rattus norvegicus [1], 0.16 mg/kg; with Cavia porcellus [4] it was 0.12 mg/kg; in the assay with Cavia porcellus [5], 0.16 mg/kg; in the assay with Rattus norvegicus [2] it was 0.31 mg/kg.

For `Fc1ccc(Cn2c(NC3CCN(CCc4ccccn4)CC3)nc3cccnc32)cc1`, the results for the ED50 in the assay with Rattus norvegicus [1] and in the assay with Rattus norvegicus [2] were 0.31 mg/kg and 0.04 mg/kg, respectively.

With `C(=C\c1ccccc1)/CN1CCC(Nc2nc3cccnc3n2Cc2ccccc2)CC1`, the ED50 with Rattus norvegicus [1] and in the assay with Rattus norvegicus [2] was 1.25 mg/kg throughout.

On to `c1ccc(Cn2c(NC3CCN(CC4COc5ccccc5O4)CC3)nc3cccnc32)cc1` (stereo not drawn), for which the ED50 with Rattus norvegicus [1] is greater than 2.5 mg/kg; in the assay with Rattus norvegicus [2], 0.63 mg/kg.

For the compound `OC(COc1ccccc1)CN1CCC(Nc2nc3cccnc3n2Cc2ccccc2)CC1` (stereo not drawn), the results for the ED50 in the assay on Rattus norvegicus [1] and in the assay on Rattus norvegicus [2] were 0.63 mg/kg and 0.16 mg/kg, respectively.

Take `c1ccc(Cn2c(NC3CCN(CCOc4ccccc4)CC3)nc3cccnc32)cc1`: the values for the ED50 with Rattus norvegicus [1] and with Rattus norvegicus [2] were 1.25 mg/kg and 0.31 mg/kg, respectively.

For the compound `COc1ccc(CCN2CCC(Nc3nc4ccccc4n3Cc3ccc(F)cc3)CC2)cc1` [ASTEMIZOLE], the ED50 in the assay on Rattus norvegicus [1] turned out to be 0.11 mg/kg; in the assay with Cavia porcellus [6], 0.19 mg/kg; in the assay with Cavia porcellus [7] it was 0.04 mg/kg; with Cavia porcellus [8], 0.07 mg/kg; with Rattus norvegicus [2], 0.11 mg/kg; in the assay with Cavia porcellus [9], 0.33 mg/kg.

The values above are taken from ChEMBL document CHEMBL1122878, “New antihistaminic N-heterocyclic 4-piperidinamines. 3. Synthesis and antihistaminic activity of N-(4-piperidinyl)-3H-imidazo[4,5-b]pyridin-2-amines” (1985).
